Screens (PubChem)
Sampled rows, rich in hits. Any-hit rate of the full collection: about 3.1%.
SENP8 block-1 – inhibitors of human SENP8 protease | inhibition, % at 20 µM | recombinant SENP8, Nedd8 substrate fluorescence | Q96LD8 | actives 0.64% (n = 360,000); in the data active means inhibition mostly above about 40%, no sharp cut-off; inactive means mostly below about 27%
SENP8 block-2 – blocks the human protease SENP8; Q96LD8; purified SENP8, Z-RLRGG-aminoluciferin cleavage, luminescence; inhibition, % at 10 µM; actives 1.2% (n = 330,000); in the data active means inhibition above about 50%
UBC13 polyUb – human UBC13 polyubiquitination inhibition; P61088; UBC13 polyubiquitin chain formation, TR-FRET; inhibition, % at 20 µM; actives 0.47% (n = 330,000); AID 485273; in the data active means inhibition above about 45%, passing the limit was not always enough; inconclusive means no clear call, values can overlap the other calls
SENP6 block – blocks the human protease SENP6 | Q9GZR1 | Recombinant SENP6 catalytic domain, aminoluciferin luminescence | inhibition, % at 10 µM | actives 1.8% (n = 330,000);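 active means inhibition above about 50% at the single tested dose, limit read from the data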;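 further: plate controls were DMSO wells with enzyme for no effect and DMSO wells lacking enzyme for full effect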
Target sequence (Q9GZR1 628-1112 limits assumed): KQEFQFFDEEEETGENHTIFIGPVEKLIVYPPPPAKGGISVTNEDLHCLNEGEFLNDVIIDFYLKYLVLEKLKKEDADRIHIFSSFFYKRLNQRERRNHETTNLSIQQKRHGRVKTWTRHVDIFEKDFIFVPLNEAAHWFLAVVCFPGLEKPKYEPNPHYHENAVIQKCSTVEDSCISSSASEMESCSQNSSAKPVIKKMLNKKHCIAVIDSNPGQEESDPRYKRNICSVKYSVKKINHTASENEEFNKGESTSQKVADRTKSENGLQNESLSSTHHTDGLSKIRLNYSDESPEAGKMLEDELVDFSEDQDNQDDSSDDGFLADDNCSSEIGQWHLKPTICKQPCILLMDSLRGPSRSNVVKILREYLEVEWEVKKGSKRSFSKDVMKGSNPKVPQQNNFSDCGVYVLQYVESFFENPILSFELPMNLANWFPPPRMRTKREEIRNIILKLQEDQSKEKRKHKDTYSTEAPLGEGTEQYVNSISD
SENP7 inh – inhibitors of human SENP7 protease | AID 434973 | inhibition, % at 5 µM | recombinant SENP7, Z-RLRGG-aminoluciferin luminescence, 40 min | actives 1.5% (n = 330,000);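 active means inhibition above about 50% at the single test dose, limit read from the data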;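 further: plate controls were DMSO with enzyme for no effect and no enzyme buffer wells for full effect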
Apaf1 inhib – human Apaf-1 inhibition; O14727; reconstituted apoptosome caspase-3 activity, DEVD-Rh110 fluorescence; inhibition, % at 20 µM; actives 0.71% (n = 330,000); AID 489030; active means inhibition of at least 40% at 20 µM;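 further: plate controls were DMSO wells for no effect and DEVD-CHO caspase inhibitor wells for full effect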
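Medium: Hepes buffer, pH 7.5 / System: biochemical Apaf-1 apoptosome reconstitution / Measured by: Rh110 fluorescence, excitation 480 nm, emission 540 nm / Times: compound with Apaf-1, dATP, procaspase-3 30 min, then 50 min reaction, room temperature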
SENP8 conf – human SENP8 inhibition, confirmed. shares compounds with SENP7 inh. AID 488912. inhibition, % at 12.5 µM. actives 40% (n = 6,200). Recombinant SENP8, Z-RLRGG-aminoluciferin luminescence, 60 min;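 active means mean inhibition across replicates above about 50%, limit read from the data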
SENP6 conf – human SENP6 inhibition, confirmed; actives 58% (n = 6,200); AID 488915; shares compounds with SENP7 inh; inhibition, % at 12.5 µM; recombinant SENP6, Z-RLRGG-aminoluciferin luminescence
SENP7 conf – confirmation of human SENP7 protease inhibitors. shares compounds with SENP7 inh. recombinant SENP7, Z-RLRGG-aminoluciferin luminescence, 40 min. AID 488917. inhibition, % at 12.5 µM. actives 69% (n = 6,200)
Casp3 select – caspase-3 inhibition (SENP selectivity assay). shares compounds with SENP7 inh. purified caspase-3, Z-DEVD-aminoluciferin luminescence, 60 min. inhibition, % at 12.5 µM. actives 60% (n = 6,200). AID 488918;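 active means mean inhibition above about 50%, limit read from the data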;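 further: plate controls were enzyme with DMSO for no effect and wells without caspase-3 for full effect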
SENP luc ctr – interferes with luciferase luminescence in SENP counter-screen. shares compounds with SENP7 inh. Pre-incubated SENP8/Z-RLRGG-aminoluciferin, luciferase luminescence interference. inhibition, % at 12.5 µM. actives 39% (n = 6,200). AID 488919;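 active means mean inhibition above about 50% when retested at one dose, limit read from the data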;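 further: plate controls were DMSO wells with completed reaction for no effect and substrate without enzyme for full effect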
Apaf-1 inh conf2 – confirmation of Apaf-1 inhibitors; reconstituted apoptosome, caspase-3 DEVD-Rh110 fluorescence; shares compounds with Apaf1 inhib; AID 504614; inhibition, % at 20 µM; actives 25% (n = 1,800);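 active means mean inhibition of at least 40% at 20 µM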;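 further: plate controls were DMSO wells for no effect and DEVD-CHO caspase inhibitor control wells for full effect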
Rh110 interf inh – counter-screen for Apaf-1 inhibitors: fluorescence interference. shares compounds with Apaf1 inhib. Rh110 fluorescence interference, quenched caspase reaction. activation (fluorescence interference), % at 20 µM. 1,800 tested, under 10 active;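 active means signal rise of 40% or more at 20 µM, treated as a fluorescence artifact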
Fluor interf inh – counter-screen for Apaf-1 inhibitors: fluorescence interference, dose response; fluorescence interference counterscreen, Apaf-1 assay format; 460 tested, under 10 active; shares compounds with Apaf1 inhib; IC50, µM; call rule not given here
* hit, by the source's call; i = inactive; ? = inconclusive; nt = no result shown.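 How the source made its calls, unless noted: active means mean inhibition above about 50% in the one-dose retest (limit read from the data); inactive means the rest.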

SMILES | SENP8 block-1 | SENP8 block-2 | UBC13 polyUb | SENP6 block | SENP7 inh | Apaf1 inhib | SENP8 conf | SENP6 conf | SENP7 conf | Casp3 select | SENP luc ctr | Apaf-1 inh conf2 | Rh110 interf inh | others
Nc1cc(C(=O)OCC(=O)c2ccc(CC(=O)N3CCOCC3)s2)ccc1Cl | -32.1 | -2.9 | -31.6 | -11.0 | -9.2 | -2.4 | nt | nt | nt | nt | nt | nt | nt
N#CC1=C(c2ccccc2)/C(=C/c2ccccc2)OC1=O | -37.4 | 7.4 | -16.2 | -10.6 | -2.8 | 26.2 | nt | nt | nt | nt | nt | nt | nt
NC(=S)Nc1cccc2cccnc12 | 5.0 | 3.1 | -5.7 | -4.5 | 3.8 | 17.4 | nt | nt | nt | nt | nt | nt | nt
CCCC[n+]1ccn(C2=C([O-])c3ccccc3C(=O)/C2=N\S(=O)(=O)c2ccc(Cl)cc2)c1 | 48.4* | 25.6 | -100.0 | 57.0* | 30.2 | 51.8* | 16.4 | 50.5* | 0.0 | -2.0 | -4.0 | 56.3* | 15.3 | Fluor interf inh=>100
COCCNc1nc(Oc2cncc(Cl)c2)c2sccc2n1 | -230.0 | nt | nt | nt | nt | nt | nt | nt | nt | nt | nt | nt | nt
Fc1ccccc1NC(=S)Nc1cccc2cnccc12 | -250.0 | 87.4* | -36.7 | 91.8* | 78.1* | 97.4* | 15.0 | 41.0 | 26.3 | 7.0 | 16.1 | 11.7 | -4.0
O=C1OC(Nc2ccc3ncccc3c2)c2ccccc21 (stereo not drawn) | -209.8 | 39.4 | -37.6 | 71.8* | -15.7 | 82.1* | 4.5 | 1.4 | 1.2 | 2.4 | -0.3 | 77.7* | 0.4 | Fluor interf inh=>100
O=C(NC1(O)C(=O)c2ccccc2C1=O)c1ccccc1 | 99.1* | 65.1* | -51.4 | 70.2* | 62.7* | 93.5* | 75.4* | 88.6* | 81.2* | 6.9 | 9.9 | 96.5* | 1.9 | Fluor interf inh=>100
O=c1[nH]cc(CCCc2ccccc2)c(=O)[nH]1 | -4.2 | nt | nt | nt | nt | nt | nt | nt | nt | nt | nt | nt | nt
Cc1cc2ccccn2c1C(=O)c1ccncc1 | 12.9 | 5.0 | 0.2 | -7.8 | -0.8 | -9.0 | nt | nt | nt | nt | nt | nt | nt
CC(=O)N(/N=C1\Sc2ccccc2C1=O)c1ccccc1C | -7.0 | 89.6* | -40.0 | 86.9* | 63.4* | 89.8* | 15.2 | 82.0* | 35.8 | 4.9 | 7.5 | 84.8* | 11.3 | Fluor interf inh=>100
O=C(NC1(O)C(=O)c2ccccc2C1=O)c1c(Cl)cccc1Cl | 97.3* | 63.7* | -21.6 | 64.6* | 60.3* | 96.1* | 67.1* | 85.9* | 75.1* | 9.0 | 5.8 | 97.4* | 4.2 | Fluor interf inh=>100
Cc1ccc(NC(=S)Nc2cccc3cnccc23)cc1 | -110.1 | 86.8* | -49.7 | 92.0* | 70.1* | 96.2* | -3.1 | 24.6 | 4.1 | 7.0 | 8.9 | 19.5 | -1.4
CC(C)OCCCNC1=C(Cl)C(=O)c2ccccc2C1=O | 68.2* | 22.5 | -279.4 | 62.5* | 16.6 | 52.8* | 25.2 | 51.2* | 14.6 | 17.9 | 15.2 | 28.5 | 3.6
Cc1ccccc1NC(=S)Nc1cccc2cnccc12 | -152.3 | 87.9* | -29.8 | 97.8* | 85.9* | 90.9* | 15.5 | 32.8 | 19.0 | 10.2 | 6.0 | 9.3 | 1.5
Cc1cccc(CN2CCN(C3CN(Cc4ccc([N+](=O)[O-])cc4)S(=O)(=O)C3)CC2)c1 (stereo not drawn) | 8.7 | nt | nt | nt | nt | nt | nt | nt | nt | nt | nt | nt | nt
Cc1ccc(NC(=S)Nc2cccc3cnccc23)cc1C | -211.8 | 54.4* | -47.8 | 64.7* | 15.3 | 53.4* | 11.8 | 20.2 | 8.5 | -0.5 | -1.4 | 23.3 | 10.7
CCC(C)[C@H](NC(=O)Nc1ccc(S(N)(=O)=O)cc1)C(=O)O (stereo partly drawn) | 9.6 | -10.3 | 12.8 | -18.7 | -12.5 | -7.7 | nt | nt | nt | nt | nt | nt | nt
